Measurements reported in ChEMBL document CHEMBL1142894, “Preparation of 5-aryl-3-alkylthio-l,2,4-triazoles and corresponding sulfones with antiinflammatory-analgesic activity” (Bioorg Med Chem, 2007).
Calls of active or inactive are those of the source. The rule behind the calls is not given here.

Assays:
[1] = test system: Mus musculus; experiment: Antiinflammatory activity against carrageenan-induced paw edema in Swiss albino mouse assessed as swelling thickness at 50 mg/kg, po after 360 mins; type: functional
Method in brief: (§1)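 Oral dosing in 0.5% CMC; vehicle to controls. Then carrageenan (0.5 mg/25 ll, freshly suspended in 154 mM saline) injected into the right hind paw subplantar tissue; saline into the left paw. Right-left footpad thickness difference measured by dial gauge calliper every 90 min over 6 h. Inhibition % is relative to vehicle control. n = 6; mean ± SEM.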

[2] = test system: Mus musculus; experiment: Inhibition of carrageenan-induced paw edema in Swiss albino mouse at 50 mg/kg, po after 270 mins relative to control; type: functional; details: 4.5 h
Method in brief: (§2)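 Mice, n = 6 per group. Test agent given orally as a suspension in 0.5% sodium CMC in distilled water; controls received vehicle only. Afterwards, 0.5 mg/25 ll carrageenan in saline (154 mM NaCl) injected subplantar into the right hind paw, saline into the left. Right-minus-left footpad thickness measured by dial gauge caliper every 90 min for 6 h. Inhibition is relative to vehicle-control group means.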

[3] = test system: Mus musculus; experiment: Inhibition of carrageenan-induced paw edema in Swiss albino mouse at 50 mg/kg, po after 90 mins relative to control; type: functional; details: 1.5 h; method in brief: as §2
[4] = test system: Mus musculus; experiment: Inhibition of carrageenan-induced paw edema in Swiss albino mouse at 100 mg/kg, po after 180 mins relative to control; type: functional; details: 3 h; method in brief: as §1
[5] = test system: Mus musculus; experiment: Inhibition of carrageenan-induced paw edema in Swiss albino mouse at 25 mg/kg, po after 270 mins relative to control; type: functional; details: 4.5 h; method in brief: as §1
[6] = test system: Mus musculus; experiment: Antiinflammatory activity against carrageenan-induced paw edema in Swiss albino mouse assessed as swelling thickness at 200 mg/kg, po after 180 mins; type: functional; method in brief: as §1
[7] = test system: Mus musculus; experiment: Antiinflammatory activity in Swiss albino mouse assessed as inhibition of carrageenan-induced paw edema at 50 mg/kg, po; type: functional
[8] = test system: Mus musculus; experiment: Inhibition of carrageenan-induced paw edema in Swiss albino mouse at 25 mg/kg, po after 90 mins relative to control; type: functional; details: 1.5 h; method in brief: as §1
[9] = test system: Mus musculus; experiment: Antiinflammatory activity against carrageenan-induced paw edema in Swiss albino mouse assessed as swelling thickness at 100 mg/kg, po after 360 mins; type: functional; method in brief: as §1
[10] = test system: Mus musculus; experiment: Gastric-ulcerogenic effect in Swiss albino mouse assessed as lesions at 25 mg/kg, po; type: functional, organism-based; design: dose 25 mg/kg
Method in brief: (§3)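 Mice killed under deep ether anesthesia 3 h after the writhing test; the oral dose in 0.5% CMC was the one used in that test. Stomachs removed, opened along the great curvature and examined under a dissecting microscope for lesions or bleeding. Reported as ratio of ulceration; n = 6.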

[11] = test system: Mus musculus; experiment: Analgesic activity against p-benzoquinone-induced abdominal constriction in Swiss albino mouse assessed as number of writhings at 200 mg/kg, po; type: functional, Abdomen
Method in brief: (§4)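 Test samples given orally in 0.5% CMC; vehicle to controls. 60 min later, 2.5% (v/v) p-benzoquinone in distilled water, 0.1 ml/10 g, given i.p. Mice housed singly; writhes counted for 15 min starting 5 min after injection. Activity is % change from vehicle controls. n = 6; mean ± SEM.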

[12] = test system: Mus musculus; experiment: Inhibition of carrageenan-induced paw edema in Swiss albino mouse at 100 mg/kg, po after 360 mins relative to control; type: functional; details: 6 h; method in brief: as §1
[13] = test system: Mus musculus; experiment: Gastric-ulcerogenic effect in Swiss albino mouse assessed as lesions at 50 mg/kg, po; type: functional, organism-based; design: dose 50 mg/kg; method in brief: as §3
[14] = test system: Mus musculus; experiment: Antiinflammatory activity against carrageenan-induced paw edema in Swiss albino mouse assessed as swelling thickness at 25 mg/kg, po after 270 mins; type: functional; method in brief: as §1
[15] = test system: Mus musculus; experiment: Inhibition of carrageenan-induced paw edema in Swiss albino mouse at 200 mg/kg, po after 270 mins relative to control; type: functional; details: 4.5 h; method in brief: as §1
[16] = test system: Mus musculus; experiment: Antiinflammatory activity against carrageenan-induced paw edema in Swiss albino mouse assessed as swelling thickness at 100 mg/kg, po after 180 mins; type: functional; method in brief: as §1
[17] = test system: Mus musculus; experiment: Inhibition of p-benzoquinone-induced writhing in Swiss albino mouse at 50 mg/kg, po relative to control; type: functional
Method in brief: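 Mice, n = 6 per group, dosed orally with a suspension in 0.5% sodium CMC. 60 min later, 0.1 ml/10 g of 2.5% […] p-benzoquinone in distilled water given ip. Abdominal writhes counted per animal for 15 min, starting 5 min after injection. Expressed as % change in mean writhing count versus vehicle controls.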

[18] = test system: Mus musculus; experiment: Antiinflammatory activity against carrageenan-induced paw edema in Swiss albino mouse assessed as swelling thickness at 200 mg/kg, po after 270 mins; type: functional; method in brief: as §1
[19] = test system: Mus musculus; experiment: Inhibition of carrageenan-induced paw edema in Swiss albino mouse at 25 mg/kg, po after 360 mins relative to control; type: functional; details: 6 h; method in brief: as §1
[20] = test system: Mus musculus; experiment: Inhibition of carrageenan-induced paw edema in Swiss albino mouse at 100 mg/kg, po after 90 mins relative to control; type: functional; details: 1.5 h; method in brief: as §1
[21] = test system: Mus musculus; experiment: Acute toxicity in Swiss albino mouse assessed as lethal effect at 200 mg/kg/day, po after 72 hrs; type: organism-based; design: route oral; details: in vivo
Method in brief: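 Oral single dose suspended in 0.5% carboxymethylcellulose, given after a 24 h fast; food and water returned 1 h after dosing. Vehicle-only controls. Mice observed at 1 h, then once daily for 72 h, for toxic signs and mortality.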

[22] = test system: Mus musculus; experiment: Antiinflammatory activity against carrageenan-induced paw edema in Swiss albino mouse assessed as swelling thickness at 25 mg/kg, po after 90 mins; type: functional; method in brief: as §1
[23] = test system: Mus musculus; experiment: Analgesic activity against p-benzoquinone-induced abdominal constriction in Swiss albino mouse assessed as number of writhings at 25 mg/kg, po; type: functional, Abdomen; method in brief: as §4
[24] = test system: Mus musculus; experiment: Antiinflammatory activity against carrageenan-induced paw edema in Swiss albino mouse assessed as swelling thickness at 50 mg/kg, po after 180 mins; type: functional; method in brief: as §1

CCS(=O)(=O)c1nc(-c2ccc(Cl)cc2)n[nH]1
Activity [1]: 39.4 10^-2mm | inhibition in vivo at 50 mg/kg [2]: 42.6% | inhibition in vivo at 50 mg/kg [3]: 33.5% | inhibition in vivo at 100 mg/kg [4]: 39.8% | inhibition in vivo at 25 mg/kg [5]: 10.6% | Activity [6]: 48.9 10^-2mm | inhibition in vivo at 50 mg/kg [7]: 40.2% | inhibition in vivo at 25 mg/kg [8]: 13.9% | Activity [9]: 35.3 10^-2mm | Activity [10]: Active | Activity [11]: 44.1 | inhibition in vivo at 100 mg/kg [12]: 48.7% | Activity [13]: Active | Activity [14]: 57.9 10^-2mm | inhibition in vivo at 200 mg/kg [15]: 14.5% | Activity [16]: 31 10^-2mm | inhibition in vivo at 50 mg/kg [17]: 59.5% | Activity [18]: 55.4 10^-2mm | inhibition in vivo at 25 mg/kg [19]: 15% | inhibition in vivo at 100 mg/kg [20]: 39.3% | Activity [21]: Non-toxic | Activity [22]: 45.8 10^-2mm | Activity [23]: 37.8 | Activity [24]: 36.1 10^-2mm
